An excerpt weighted towards active compounds, which were near 12% of everything screened.
ABCB1 block = inhibitors of human ABCB1 transporter, ABCG2 counter-screen; P08183; CCRF-Adr cells, JC-1 efflux, flow cytometry; inhibition, % at 6.6 µM; actives 0.067% (n = 190,000); AID 1326; in the data active = inhibition above about 40%;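 note: 0% = vehicle and 100% = reference inhibitor; higher value means more JC-1 retained so stronger ABCB1 efflux block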
RAM inhibit = blocks the yeast RAM network; actives 1.8% (n = 190,000); inhibition, % at 50 µM; S. cerevisiae dse1pr::URA3 reporter, 5-FOA growth OD615, 2 d; analog-sensitive cbk1-as2 kinase mutant strain;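 active = inhibition above a set limit, 3 SD over mean compound inhibition, cut at about 8.4% in these data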;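 note: 0% = DMSO-only wells with no growth and 100% = 10 µM 1-NA-PP1 full growth; inhibition rescues growth on 5-FOA so higher OD means more RAM inhibition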
WT yeast gro inh = growth inhibition of WT yeast, mitochondrial fusion screen. mitochondrial fusion phenotypic screen, WT strain. inhibition, % at 10 µM. actives 2.1% (n = 190,000). AID 1362; in the data active = inhibition above about 58%; tested in S. cerevisiae
L major viab = inhibitors of Leishmania major promastigote growth | Leishmania major promastigotes, resazurin fluorescence viability | inhibition, % at 10 µM | actives 9% (n = 200,000) | AID 1063; in the data active = inhibition above about 50%;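 note: promastigotes grown with compound for 44 hours at 28 °C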
ABCG2 block = human ABCG2 inhibition, ABCB1 as counter-screen; Q9UNQ0; IgMXP3 cells, JC-1 efflux, flow cytometry; actives 0.1% (n = 190,000); inhibition, % at 6.6 µM;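 active = inhibition above 80%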;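 note: 0% = DMSO and 100% = nicardipine control wells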
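Test system: IgMXP3 cells (ABCG2) mixed with DDAO far-red-labelled CCRF-Adr cells (ABCB1). Reagent: JC-1 transporter substrate. Compound dosing: single test compound dose, 6.6 µM final. Times: 10 min compound exposure, 25 °C. Detection: flow cytometry of retained JC-1 fluorescence. Read-out basis: efflux inhibition in percent versus controls. Controls: nicardipine and DMSO wells.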
* hit, by the source's call; . = not tested or not shown.

SMILES	ABCB1 block	RAM inhibit	WT yeast gro inh	L major viab	ABCG2 block
CC/C(=C\C=C\[C@@H]1C=C[C@@H]2CCC[C@H]2[C@@H]1C(=O)c1ccc[nH]1)[C@@H]1O[C@@H]([C@@H](C)C(=O)O)CC[C@@H]1C	0	2	81*	-3	2
CCN1C(=O)C(=Cc2ccc(C)s2)C(=O)N(CC)C1=S	-1	9.5*	-1	84*	-3
COc1ccc2ccc(O)c(CN3CC=C(c4ccccc4)CC3)c2c1	-1	1	61*	8	-3
CCOC(=O)C1(CCc2ccccc2)CCN(Cc2ccc3c(c2)OCCO3)CC1	2	0	30	84*	5
COCCOC(=O)c1c(C)oc2ccc(OC(=O)N(C)C)cc12	1	2	16	1	6
Cc1cccc(CNCCc2ccccc2)n1	0	1	4	69*	3
Cc1cc(C)cc(N2C(=O)NC(=O)/C(=C\C=C\c3ccco3)C2=O)c1	-1	4	8	99*	-6
CCOC(=O)C1CCN(C=C2C(=O)N(C)C(=S)N(C)C2=O)CC1	0	2	-4	28	1
COc1ccc(OC)c(N2C(=O)NC(=O)/C(=C\c3ccc([N+](=O)[O-])s3)C2=O)c1	-1	0	9	100*	-1
Cc1cc(Cl)nc(N)n1	1	2	2	2	13
O=c1[nH]c(=S)n(C2CC2)c(O)c1/C=N/Nc1cccc2ccccc12	-2	1	7	-1	-4
CC1=NN(c2ccccc2)C(=O)/C1=C/c1c(O)[nH]c(=S)[nH]c1=O	0	2	76*	-8	0
O=P(Oc1ccccc1)(Oc1ccccc1)C(Nc1ccccc1)c1ccccc1 (centres undefined)	0	9.4*	48	-4	-6
C#CCN(C)[C@H](C)Cc1ccccc1	.	.	-1	.	-1
O=c1[nH]c(=O)n(C2CCCCCC2)c(O)c1C=NCCCN1CCOCC1	0	2	8	89*	3
COc1ccc(N2C(=O)NC(=O)/C(=C\c3ccccc3[N+](=O)[O-])C2=O)cc1	-1	0	13	2	-2
COc1cc(C)cc(CN2CC=C(c3ccccc3)CC2)c1O	1	1	19	65*	2
Cn1c(=O)c2c(nc(N/N=C/c3c(O)n(-c4ccccc4)c(=S)[nH]c3=O)n2C)n(C)c1=O	-1	-1	-4	-14	-3
CCC(C)n1c(O)c(/C=N/NC(=O)c2ccncc2)c(=O)[nH]c1=S (centres undefined)	0	1	4	100*	1
O=C1Nc2ccccc2/C1=C/c1cnc[nH]1	1	0	-12	98*	11
COc1ccc(C(C)=O)cc1CC(C(=O)c1ccc(F)cc1)N(C)C (centres undefined)	1	1	3	-3	8
c1ccc(-c2[nH]c(-c3ccccc3)[n+](CC3CO3)c2-c2ccccc2)cc1 (centres undefined)	1	2	59*	47	30
O=C(c1cccc(Cl)c1)C1CCCN(Cc2cccc3cnccc23)C1 (centres undefined)	9	2	8	95*	13
CC1(C)C2([N+](=O)[O-])CN3CN(C2)CC1([N+](=O)[O-])C3	1	2	-4	-5	4
Cn1c(O)c(/C=C/C=Nc2ccccc2)c(=O)n(C)c1=S	3	5	-7	-4	2
SMILES	ABCB1 block	RAM inhibit	WT yeast gro inh	L major viab	ABCG2 block
COC(=O)c1ccc(CN2CCN(Cc3ccccc3)CC2)cc1	1	0	22	93*	4
Cc1cc(C=C2C(=O)NC(=S)NC2=O)c(C)n1-c1ccc2c(c1)OCO2	-1	8	-8	86*	-7
CCN1CCN(Cc2cc(C(C)(C)C)c(O)c(C(C)(C)C)c2)CC1	0	0	.	14	1
COc1cc2ccccc2cc1C(=O)Nc1ccc(Cc2ccncc2)cc1	1	1	50	99*	2
CN1c2ccc([N+](=O)[O-])cc2CC2(C(=O)NC(=O)N(c3ccccc3)C2=O)C1c1ccccc1 (centres undefined)	0	4	-7	58*	-4
Cc1c(N=Nc2c(O)n(Cc3ccccc3)c(=O)[nH]c2=O)c(=O)n(-c2ccccc2)n1C	2	2	5	41	37
OC(CNC1CCCCCCC1)c1ccccc1 (centres undefined)	0	1	-1	15	1
COP(=O)(OC)C(Nc1ccccn1)c1ccccc1 (centres undefined)	1	0	3	31	5
O=c1[nH]c(=O)n(Cc2ccccc2Cl)c(O)c1C=Nc1ccc(F)cc1	1	4	1	-4	0
CC(NCc1ccc(Cl)cc1Cl)C(O)c1ccccc1 (centres undefined)	0	0	4	64*	0
Cc1cc(Cl)ccc1OCCCC(=O)NCc1cccs1	.	1	10	60*	2
CCOC(=O)CC1=C(C(=O)OCC)C2(C(=O)N1CC(=O)OC)C(C#N)=C(N)Oc1ccccc12 (centres undefined)	0	1	66*	-4	-1
CC1CCCC(C)N1/N=C/c1c[nH]c2ccc(Br)cc12 (centres undefined)	1	0	90	29	7
CCn1c(=O)n(CC)c2cc([N+](=O)[O-])c(N3CCNCC3)cc21	1	1	-10	-3	5
O=C(c1ccc(Cl)cc1)C1CCCN(Cc2cccc3cnccc23)C1 (centres undefined)	10	2	42	99*	5
COc1ccc(Cl)cc1C(=O)C1CCCN(CCO)C1 (centres undefined)	1	3	19	4	2
O=[N+]([O-])c1cccc(CN2CCN(Cc3ccc(Br)cc3)CC2)c1	3	0	49	87*	2
O=c1c(C=Nc2cccnc2Cl)c(O)n(CCCCl)c(=O)n1C1CCCCC1	1	8	3	0	6
O=C(c1cc(C(=O)NCc2ccccc2)c(=O)n(Cc2ccccc2)c1)c1cc(Cl)ccc1O	-1	2	26	98*	-5
Cc1cc(C(=O)N=Nc2c(O)n(C)c3ccccc23)c(C)o1	1	0	-4	69*	6
Cc1c(C(=O)C(=O)N2CCC3(CC2)OCCO3)c2ccccc2n1C	1	0	3	-12	2
O=Cc1cn(Cc2ccc([N+](=O)[O-])cc2)c2ccccc12	1	3	0	7	6
c1ccc(CCN2CCC(N3CCN(c4ccccc4)CC3)CC2)cc1	1	1	17	95*	6
CCc1ccc(-n2c(O)c(/C=N/NC(=O)c3ccncc3)c(=O)[nH]c2=O)cc1	0	11*	-12	-7	2
CN1CCN(S(=O)(=O)c2cnc(Cl)c(Br)c2)CC1	0	1	-4	-4	2

Compound activity as filed in PubChem.
